Most compounds without a hit are left out; they make up all but 1.9% or so of the library.
UHRF1 binding: blocks human UHRF1 binding to methylated DNA; UHRF1 binding to methylated oligo, TR-FRET; Q96T88; 370,000 compounds, 0.75% hits; AID 687016; inhibition, % at 4.4 µM; in the data active means inhibition above about 21%;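 further: UHRF1 SRA domain binding a hemimethylated CpG hairpin DNA probe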
Rin1 Abl inh: human Rin1-Abl interaction inhibition; 360,000 compounds, 0.4% hits; P00519+Q13671; AID 588664; inhibition, % at 7.35 µM; TR-FRET Rin1/Abl binding, biochemical; in the data active means inhibition above about 5%, passing the limit was not always enough
LEDGF integ inh: blocks HIV-1 LEDGF/p75-dependent DNA integration; TR-FRET IN-LEDGF/p75 DNA integration, Eu/Cy5; inhibition, % at 3.7 µM; 370,000 compounds, 0.64% hits; AID 743269;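 active means inhibition above the screen-wide mean plus 3 SD, cut at about 13% in these data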;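 further: signal is the Cy5 over europium emission ratio at 671 and 618 nm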
TDP2 absorb: blocks human TDP2 phosphodiesterase activity | O95551 | recombinant TDP2, T5PNP hydrolysis, p-nitrophenol absorbance 415 nm | inhibition, % at 12.8 µM | 370,000 compounds, 0.34% hits | AID 720702;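 active means inhibition above the mean of all tested compounds plus 3 SD, set per campaign, cut at about 25% in these data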
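System – recombinant human TDP2 · Amount – 120 nM TDP2 per well · Buffer or medium – Mg2+-containing Tris-HCl buffer, pH 7.5 · Reagent – T5PNP substrate, 5 mM · Dosing – 12.8 µM single point, 1% DMSO · Incubation – 2 h at 37 °C · Measured by – epi absorbance · Read-out basis – percent inhibition · Benchmarks – high control without enzyme, low control DMSO plus TDP2 · Repeats – singlicate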
MBD2 DNA inh: blocks human MBD2 binding to methylated DNA | 370,000 compounds, 0.31% hits | Q9UBB5 | AID 686964 | inhibition, % at 4.4 µM | TR-FRET, MBD2 binding to methylated oligonucleotide; in the data active means inhibition above about 13%
Hits are given with their value; n = inactive; x = not tested or not shown.

SMILES	UHRF1 binding	Rin1 Abl inh	LEDGF integ inh	TDP2 absorb	MBD2 DNA inh
Cc1ccc(S(=O)(=O)NCc2ccccn2)cc1C	23	n	n	n	n
Cc1ccc(C)n1Cc1ccc(C(=O)O)cc1	x	15	x	x	x
CCOC(=O)[C@]12CCC=C1N(Cc1ccccc1)C(=O)[C@H](CC(=O)NCCC(C)C)C2	23.6	x	n	n	n
O=C(COC(=O)c1cc([N+](=O)[O-])ccc1NCCO)Nc1cccnc1Cl	n	n	n	n	n
Nc1nc(SCc2ccc(Br)cc2)[nH]c(=O)c1-c1ccccc1	29	n	n	n	n
Cc1ccc(NC(=O)C2CCN(c3ncccn3)CC2)cc1C	n	x	n	n	n
Cc1ccc(S(=O)(=O)N2C[C@H]3N(C(=O)OC(C)C)N(C(=O)OC(C)C)C[C@H](OC(=O)NCc4ccccc4F)[C@@]3(O)C2)cc1	22	n	n	n	n
CC12COC3(P(=O)(c4ccccc4)c4ccccc4)CC1CCC23CP(=O)(c1ccccc1)c1ccccc1 (configuration not stated)	22.0	n	n	n	n
COc1ccc(-c2nnc(SCC(=O)N(C)C3CCS(=O)(=O)C3)n2N)cc1OC (configuration not stated)	42	n	n	n	n
CCC(CC)C(=O)Nc1c2c(nn1-c1ccc(OC)cc1)CS(=O)C2 (configuration not stated)	38.8	n	n	n	n
COc1ccccc1C=NN1C(=O)CSC1=S	n	n	n	n	n
COc1ccccc1NC(=O)N1CCN(CCc2ccccc2)CC1	n	n	n	n	n
CCCSc1nc2cc(C)c(C)cc2n1CC(O)CO (configuration not stated)	n	n	n	n	n
CC1(C#CC[N+]2(C)CCCCC2)CCC2C(O1)c1ccccc1OC2(C)C (configuration not stated)	23.8	n	n	n	n
Cn1c(=O)oc2cc(S(=O)(=O)Nc3ccccc3)ccc21	n	n	n	n	n
CCC(Sc1nc2ncnc(N)c2[nH]1)C(=O)O (configuration not stated)	21	n	n	n	n
COc1ccc(CC(=O)N(Cc2ccccc2)c2ccccc2C(=O)Nc2cc(OC)ccc2OC)cc1	n	x	n	n	n
C[C@@H]1COc2cc(NCCO)ccc2S(=O)(=O)N1	22	x	n	n	n
O=C(NC1CCC1)O[C@H]1CC[C@@]23CCCN2C(=O)CCC[C@H]3C1	n	x	n	n	n
CCOc1ccc(-n2c(SCC(=O)c3ccc4ccccc4c3)nnc2-c2cccc(Cl)c2)cc1	n	x	n	n	n
CC1CCCC(NC(=O)COC(=O)c2sc3ccccc3c2Cl)C1C (configuration not stated)	n	n	n	n	n
O=C(NC1CCCC1)C(=O)N(Cc1cccnc1)C(C(=O)NCC1CCCO1)c1ccco1 (configuration not stated)	26	n	n	n	n
COC(=O)c1sccc1NS(=O)(=O)c1ccc(OC)cc1	n	n	n	n	n
COc1ccc(S(=O)(=O)N2CCN(Cc3cc(OC)c(OC)c(OC)c3)CC2)cc1	n	n	n	n	n
Cc1nn(-c2ccccc2)c2sc(C(=O)NCC3CCCO3)cc12 (configuration not stated)	n	x	n	n	n
SMILES	UHRF1 binding	Rin1 Abl inh	LEDGF integ inh	TDP2 absorb	MBD2 DNA inh
COCCSc1nnc(-c2cccnc2)n1Cc1ccccc1	n	x	n	n	n
COc1ccc(CNC(=S)Nc2ccc(OC)cc2)cc1	n	n	n	n	n
O=C(Nc1cccc(S(=O)(=O)NC2=NCCC2)c1)c1cc(-c2ccco2)nc2ccccc12	30	n	17	n	24
CCOC(=O)CNC(=O)C(Cc1ccc2c(c1)OCO2)NC(C)=O (configuration not stated)	n	x	n	n	n
COc1ccc2c(c1OC)CN(C)CCc1cc3c(cc1C(=O)C2)OCO3	21	n	n	n	n
O=Cc1cn(CC(=O)Nc2ccc3c(c2)OCO3)c2ccccc12	35	n	n	n	n
COC(=O)[C@]12C[C@H](CC(=O)N3CCN(C(=O)C4CC4)CC3)C(=O)N(Cc3ccc(Cl)cc3Cl)C1=C[C@H](C1CCCC1)O[C@@H]2C	n	x	n	n	n
C[C@@H]1CN([C@H](C)CO)C(=O)c2cc(Br)cnc2O[C@@H]1CN(C)C(=O)CC1CC1	n	n	n	n	n
O=C(COC(=O)CCN1C(=O)c2ccccc2C1=O)Nc1ccccc1[N+](=O)[O-]	n	n	n	n	n
COc1ccc(/C=N/N2C(=O)CSC2=S)cc1	63	n	n	n	n
O=C(O)c1cccc(N2C(=O)/C(=C/c3ccc(SCc4ccc(Cl)cc4)o3)SC2=S)c1	89.2	n	60.1	n	40.4
C/C(=N\NC(=O)CSCc1ccc([N+](=O)[O-])cc1)c1ccccc1	30.3	n	n	n	n
Cc1ccc(Cl)cc1N1CCN(C(=O)CCS(=O)(=O)c2ccc3c(c2)NC(=O)CO3)CC1	23.0	n	n	n	n
CCOc1ccc(Br)cc1/C(C)=N\NC1=NCCN1	n	n	n	n	n
Oc1c(N=Nc2nn[nH]n2)ccc2ccccc12	n	n	14.4	26.3	n
C=CCn1c(SCC(=O)Nc2ccccc2OCC)nnc1-c1ccc(C(C)(C)C)cc1	n	x	n	n	n
c1ccc2[nH]c(CSc3nc4ccccc4s3)nc2c1	n	n	n	n	n
CCCCn1nnnc1C(CC)N1CCN(C/C=C/c2ccccc2)CC1 (configuration not stated)	22	n	n	n	n
N#Cc1cccc(-c2ccccc2C(=O)NC2CCCCN(Cc3ccc(Cl)cc3)C2=O)c1 (configuration not stated)	n	x	n	n	n
N=C1C(c2nc3ccccc3s2)=C(O)CN1NC(=O)c1ccco1	39	n	n	n	n
CC(C)C[C@H](NC1(C(=O)NC2CCCCC2)CCN(C)CC1)C(=O)NCC(c1ccccc1)c1ccccc1	n	x	n	n	n
CC(C)C[C@@H]1COc2cc(NC3CC3)ccc2S(=O)(=O)N1	21	x	n	n	n
COc1ccc(-c2cc(-c3ccccc3)nc(Cl)n2)cc1OC	29.8	n	n	n	n
COc1ccc(OC)c(CNc2c(C=O)c(=O)[nH]c3ccccc23)c1	43.2	n	n	n	n
Cc1ccc(N2CC(=O)Nc3c(sc4nc(C)cc(C)c34)C2=O)cc1	25.2	n	n	n	n
SMILES	UHRF1 binding	Rin1 Abl inh	LEDGF integ inh	TDP2 absorb	MBD2 DNA inh
COc1ccc(N2CCN(C(=O)c3cc4c(s3)-c3ccccc3S(=O)(=O)C4)CC2)cc1	22	n	n	n	n
COc1ccc(Cn2cc(CN3[C@H](C)COc4cc(Br)ccc4S3(=O)=O)nn2)cc1	n	x	n	n	n
Cc1ccc(-c2csc3nc4ccc(C(=O)NCCO)cc4c(=O)n23)cc1	n	n	n	n	n
COc1cc(CNC2CCCCCCC2)c(Br)cc1OCCO	n	n	n	n	n
CCOC(=O)Cc1csc(NC(=O)CSc2nnc3ccccn23)n1	32	n	n	n	n
COc1ccccc1/C=C/C=c1\sc2nc(=O)c(Cc3ccccc3)nn2c1=O	n	n	n	n	n
Cc1c(C=O)c(Cl)n(C)c(=O)c1C#N	n	n	n	39	n
COc1cc(/C=C2/CC/C(=C/c3ccc(O)c(OC)c3)C2=O)ccc1O	n	n	n	n	n
CCC(=O)N(CCC(Cc1ccccc1)c1ccc2c(c1)OCO2)Cc1ccccc1F (configuration not stated)	25	n	n	n	n
